L major viab – inhibitors of Leishmania major promastigote growth | Leishmania major promastigotes, resazurin fluorescence viability | inhibition, % at 10 µM | 200,000 compounds, 9% hits; in the data active = inhibition above about 50%;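 also: promastigotes grown with compound for 44 hours at 28 °C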
Dynein transport – dynein cargo transport inhibition | z-score, hits read low | 3617.4 mouse cells, GR-EGFP nuclear translocation imaging; test concentration mostly 20 µM; stimulated with dexamethasone, 1 µM; stronger effect = lower value | 220,000 compounds, 0.47% hits;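 active = plate z-score of nuclear minus cytoplasmic receptor signal below a set negative limit, without overly bright fluorescence or cell loss, cut at about -3.5 in these data, passing the limit was not always enough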;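 also: z-score of nuclear minus cytoplasmic ring GR-EGFP intensity difference per well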
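Schedule: 48 h induction, then 1 h compound, then 30 min agonist, 37 °C. Buffer or medium: tetracycline-free induction medium containing charcoal-stripped FBS. Reagent: 1.0 µM final dexamethasone stimulus. Evaluation: nuclear versus cytoplasmic GR-EGFP signal, averaged per well. Signal: high-content fluorescence imaging after fixation.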
bCat nuc transl – alters nuclear translocation of beta-catenin in HeLa cells; immunofluorescence imaging; AID 1665; nuclear translocation activity, % at 5 µM; 190,000 compounds, 0.3% hits;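 active = nuclear translocation activity above 50% at 5 µM, with a well cell count of 50 or more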;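 also: per-cell ratio of nuclear to cytoplasmic median beta-catenin stain intensity; plate controls were DMSO negative control for no effect and GSK-3 inhibitor IX positive control for full effect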
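assay system = human HeLa cells, endogenous beta-catenin | times = compound treatment 24 h, 37°C, 5% CO2 | detection = Anti-beta-catenin immunofluorescence on PFA-fixed, Triton-permeabilized cells, DAPI nuclei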
HSV replic up – HSV replication enhancement; HSV replication augmentation in cells, fold increase; maximum fold increase; 220,000 compounds, 0.005% hits; AID 1956; in the data active = maximum fold increase above about 1.5; tested in PC3 cells
MT stabilizer – microtubule stabilization, imaging screen; HeLa tubulin immunostaining HCS, 24 h; share of cells brighter than vehicle mean+2SD; % tubulin-high responders, % at 10 µM; 200,000 compounds, 0.83% hits;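 active = plate Z-score above 3 for both tubulin-high and condensed-nucleus cell shares, with cell loss under 80%, at 10 µM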;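 also: anti alpha tubulin signal scored within the nucleus-defined area of each cell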
Starred values were filed as active, the others as inactive; i = inactive; · = not tested or not shown. Shown are actives, neighbours in structure and some others; about 8.9% of the full set was active somewhere.

SMILES	L major viab	Dynein transport	bCat nuc transl	HSV replic up	MT stabilizer
CCN(CC)CC#CC(OC)(c1ccccc1)c1ccccc1	64*	-0.95	-1	i	1
CCN(CC)C(=O)NC1CC2CCCC(C1)N2Cc1ccccc1 (stereo not given)	-1	-0.39	-1	i	2
S=C(NC1CCCC1)N1CCN(C/C=C/c2ccccc2)CC1	81*	0.26	-4	i	5
O=C(Cn1cnc2sc(-c3ccccc3)cc2c1=O)NCCc1ccccc1	-6	-0.72	·	·	2
Fc1ccc(-c2cn3cc(C(F)(F)F)cc(Cl)c3n2)cc1	-2	-0.6	5	i	2
COc1cccc(-c2nnc3sc(-c4ccc(C)cc4)nn23)c1	-6	-0.43	68*	·	33*
CCc1ccc(C(=O)/C=C/NCc2ccc(F)cc2)cc1	-4	0.18	-1	1.5*	3
C=C(Cl)COc1ccc2c(C)cc(=O)oc2c1	-3	0.28	-1	i	2
CCOC(=O)Cc1csc(NC(=O)c2c(O)c3ccccc3n(CC(C)C)c2=O)n1	79*	0.73	1	i	3
COc1cccc(-n2c(CN3CCN(c4ccccc4)CC3)nc3ccc([N+](=O)[O-])cc3c2=O)c1	63*	-0.23	0	i	2
CC(=O)Nc1ccc(S(=O)(=O)N2CCN(C(C)CCc3ccccc3)CC2)cc1 (stereo not given)	86*	-0.87	1	i	1
C/C(=N\NC(=O)c1ccc(F)cc1)c1cccc(NC(=O)c2ccco2)c1	67*	1.2	-1	i	3
CCOc1ncccc1C(=O)NCC1COc2ccccc2O1 (stereo not given)	-1	-0.46	-2	i	2
COc1ccc(NC2=C(C(C)=O)C(c3ccc(OC)c(OC)c3)C(C(C)=O)C(C)(O)C2)cc1 (stereo not given)	-8	-0.93	3	i	2
O=C(NCC1(N2CCOCC2)CCCCC1)c1ccc(Cl)c(S(=O)(=O)NCc2ccco2)c1	93*	-0.9	1	i	5
COc1cccc(-n2nnnc2SCC(=O)Nc2ccc(C(C)=O)cc2)c1	2	-0.057	2	i	5
O=C(NCc1ccccn1)C(=O)NCc1ccccn1	-5	0.48	-1	i	3
COCCn1c(-c2ccc(Br)cc2)csc1=Nc1cccnc1	39	-0.89	-1	i	1
O=C(COc1ccccc1C(=O)c1cnn(-c2ccccc2)c1)Nc1ccccc1	8	-0.41	-2	i	3
Cn1nnnc1NCc1ccc(Cl)cc1	-2	-0.25	1	i	6
O=C(NC(=S)NCCN1CCOCC1)c1ccc(Cl)cc1Cl	95*	1.4	2	i	4
O=C1/C(=C/c2ccccc2O)SC(=S)N1Cc1cccnc1	88*	0.29	0	i	2
Cc1cc(=O)oc2cc(OCC(=O)N/N=C/c3cc([N+](=O)[O-])ccc3O)ccc12	-3	0.068	2	i	7
COc1ccc(NC(=O)c2nn(C34CC5CC(CC(C5)C3)C4)cc2[N+](=O)[O-])cc1	96*	0.73	-1	i	5
Cc1ccc(C(=O)/C=C/c2cn(CN3CCN(C)CC3)c3ccccc23)cc1	3	-0.71	3	i	2
SMILES	L major viab	Dynein transport	bCat nuc transl	HSV replic up	MT stabilizer
Brc1ccc(CSc2nnc(-c3ccccn3)n2Cc2ccco2)cc1	10	-0.91	100*	i	31
O=S(=O)(Cc1ccccc1)N1CCN(C2Cc3ccccc3C2)CC1	52*	0.011	1	i	1
O=C(/C=C(\c1ccc(Cl)cc1)n1cncn1)c1ccc(Cl)cc1	74*	-0.53	·	i	3
CCOc1cc(CNc2ccc3c(c2)OCCO3)cc(Br)c1OCC	7	0.7	120*	i	13
O=C(O)CC(C(=O)NCc1ccccc1)C1CCCO1 (stereo not given)	-6	-0.76	-6	·	4
Cc1cc(C)c2nc(SCC(=O)NNC(=O)c3ccco3)c(C)cc2c1	-5	1.6	0	i	4
O=C(Nc1ccc(N2CCCC2)cc1)c1ccccc1F	100*	-0.099	1	i	4
Cc1cc(C)c(C)c(S(=O)(=O)N2CCN(c3ccc(O)cc3)CC2)c1C	55*	0.0019	0	i	5
COC(=O)[C@@]1(Cc2ccc(OC)cc2)[C@H]2c3cc(C(=O)N(C)C)n(Cc4ccc(OC(F)(F)F)cc4)c3C[C@H]2CN1C(=O)c1ccccc1	50*	0.013	·	i	5
COc1cccc(/C=N/NC(N)=S)c1OS(=O)(=O)c1ccccc1	-1	0.25	-5	i	4
CCc1cc2c(=O)c(-c3ccc(F)cc3)c(C)oc2cc1OCC(=O)O	-5	0.67	-2	i	3
COC(=O)[C@@]1(Cc2ccc(F)cc2)[C@H]2c3cc(C(=O)N4CCCC4)n(CCc4ccccn4)c3C[C@H]2CN1C(=O)c1ccccc1	99*	0.64	4	i	3
COc1ccc(CC2(CO)CCN(C(C)COc3ccccc3)CC2)cc1 (stereo not given)	79*	-1.2	1	i	2
Cc1cc2c(cc1C)-c1nnc(-c3ccc4ccccc4n3)n1C(C)(C)C2	47	0.093	1	·	2
Cc1c(Cl)cccc1NC(=O)CNC(=O)c1ccccc1F	-8	-1.3	-2	i	3
S=C(NCc1ccco1)N1CCN(C/C=C/c2ccccc2)CC1	77*	-0.65	1	i	3
CCOc1ccc(OCC)c(NC(=O)CSc2nc3ccccc3c(=O)n2C)c1	4	-1.4	3	i	2
COc1ccccc1C(=O)NC(C)c1nc2ccccc2[nH]1 (stereo not given)	0	-0.6	-1	i	4
Cc1ccc(NC2=C(N3CCOCC3)C(=O)c3ccccc3C2=O)cc1	2	2	0	i	1
NC(=O)C1CCN(CCC(=O)Nc2ccc3c(c2)CCC3)CC1	80*	1.7	0	i	4
Cc1cc(C)n(CC(=O)N/N=C/c2cccs2)n1	-6	-0.21	2	i	3
Cc1[nH]n(-c2ncc(-c3ccccc3)s2)c(=O)c1C(c1ccc(Br)cc1)C(C#N)C#N (stereo not given)	81*	-3	-2	i	2
CN(C)c1cccc2c(S(=O)(=O)NCc3ccc(S(N)(=O)=O)cc3)cccc12	·	0.085	-2	i	·
O=C(O)c1ccc(N2C(=O)c3[nH]nc(-c4ccccc4)c3C2c2ccccc2)cc1 (stereo not given)	-5	0.12	1	i	4
COC(=O)C1C(=O)C2=C(CC1C)NC(=O)CC2c1ccc(F)cc1 (stereo not given)	-3	-0.77	2	i	2
SMILES	L major viab	Dynein transport	bCat nuc transl	HSV replic up	MT stabilizer
Cc1ccc(C(C(=O)NCC2CCCO2)N(Cc2ccccc2)C(=O)c2ccc(-c3ccccc3)[nH]2)o1 (stereo not given)	53*	-1.2	4	i	3
CCN(c1ccc(NC(=O)CCNC(=O)c2ccco2)cc1)C(C)C	54*	0.73	1	i	1
COc1ccc(CNCCC(c2ccc(F)cc2)c2ccc(OC(C)C)cc2)cc1OC (stereo not given)	·	-1.8	4	i	·
Nc1nc(NCCO)nc(NCC2CCCO2)c1[N+](=O)[O-] (stereo not given)	-7	0.16	5	i	2
COc1cc(OC)cc(C(=O)NCc2ccc(-n3cccc3)cc2)c1	4	2.1	1	i	5
O=C(c1ccc(COc2ccc3c(c2)CCC3)o1)N1CCN(c2ccccc2)CC1	-2	0.59	·	i	12
